Measurements taken from ChEMBL document CHEMBL1125626, “Synthesis and structure-activity relationship of new cephalosporins with amino heterocycles at C-7. Dependence of the antibacterial spectrum and beta-lactamase stability on the pKa of the C-7 heterocycle” (1991).
≈ marks a conversion by molar mass, not a printed value.

Tests used:
Escherichia coli [1] = experiment: Minimum inhibitory concentration against Escherichia coli DC2 (inoculum, 10e4 cfu per spot); type: functional
How it was run: (§1)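 MIC in µg/mL, determined in Jewell and Permain growth medium with spot inoculation at 10^4 cfu per spot. P99 is described as a constitutive type I lactamase producer.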

Serratia marcescens = experiment: Minimum inhibitory concentration against Serratia marcescens A16 (inoculum, 10e5 cfu per spot); type: functional
How it was run: (§2)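 MIC in µg/mL, determined in Jewell and Permain growth medium with spot inoculation at 10^5 cfu per spot.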

Klebsiella aerogenes [2] = experiment: Minimum inhibitory concentration against Klebsiella aerogenes X5L (inoculum, 10e4 cfu per spot); type: functional; how it was run: as §1
Streptococcus pyogenes = experiment: Minimum inhibitory concentration against Streptococcus pyogenes (inoculum, 10e5 cfu per spot) A1; type: functional; how it was run: as §2
Escherichia coli [3] = experiment: Minimum inhibitory concentration against Escherichia coli A8 (inoculum, 10e5 cfu per spot); type: functional; how it was run: as §2
Pseudomonas aeruginosa = experiment: Minimum inhibitory concentration against Pseudomonas aeruginosa A21 (inoculum, 10e5 cfu per spot); type: functional; how it was run: as §2
Klebsiella aerogenes [4] = experiment: Minimum inhibitory concentration against Klebsiella aerogenes X6 (inoculum, 10e4 cfu per spot); type: functional; how it was run: as §1
Enterobacter cloacae [5] = experiment: Minimum inhibitory concentration against Enterobacter cloacae A13 (inoculum, 10e5 cfu per spot); type: functional; how it was run: as §2
Escherichia coli [6] = experiment: Minimum inhibitory concentration against Escherichia coli DCO (inoculum, 10e4 cfu per spot); type: functional; how it was run: as §1
Staphylococcus aureus [7] = experiment: Minimum inhibitory concentration against Staphylococcus aureus A4 (inoculum, 10e5 cfu per spot); type: functional; how it was run: as §2
Escherichia coli [8] = experiment: Minimum inhibitory concentration against Escherichia coli X4 (inoculum, 10e4 cfu per spot)
Enterobacter cloacae [9] = experiment: Minimum inhibitory concentration against Enterobacter cloacae P99 (inoculum, 10e4 cfu per spot)(type I lactamase producer); type: functional; how it was run: as §1
Escherichia coli [10] = experiment: Minimum inhibitory concentration against Escherichia coli TEM X3 (inoculum, 10e4 cfu per spot)(TEM I type lactamase producer)
Proteus mirabilis = experiment: Minimum inhibitory concentration against Proteus mirabilis A18 (inoculum, 10e5 cfu per spot); type: functional; how it was run: as §2
Staphylococcus aureus [11] = experiment: Minimum inhibitory concentration against Staphylococcus aureus A6 (inoculum, 10e5 cfu per spot); type: functional; how it was run: as §2
Enterobacter cloacae [12] = experiment: Minimum inhibitory concentration against Enterobacter cloacae P99 (inoculum, 10e4 cfu per spot); type: functional; how it was run: as §1
Klebsiella pneumoniae = experiment: Minimum inhibitory concentration against Klebsiella pneumoniae A24 (inoculum, 10e5 cfu per spot); type: functional; how it was run: as §2
Proteus vulgaris = experiment: Minimum inhibitory concentration against Proteus vulgaris Pv9 (inoculum, 10e5 cfu per spot)

Compound | MIC (Escherichia coli [1]) | MIC (Serratia marcescens) | MIC (Klebsiella aerogenes [2]) | MIC (Streptococcus pyogenes) | MIC (Escherichia coli [3]) | MIC (Pseudomonas aeruginosa) | MIC (Klebsiella aerogenes [4]) | MIC (Enterobacter cloacae [5]) | MIC (Escherichia coli [6]) | MIC (Staphylococcus aureus [7]) | MIC (Escherichia coli [8]) | MIC (Enterobacter cloacae [9]) | MIC (Escherichia coli [10]) | MIC (Proteus mirabilis) | MIC (Staphylococcus aureus [11]) | MIC (Enterobacter cloacae [12]) | MIC (Klebsiella pneumoniae) | MIC (Proteus vulgaris)
CC1=C(C(=O)OC(c2ccccc2)c2ccccc2)N2C(=O)[C@@H](NC3=NCC(C)N3)C2SC1 (some centres not stated) | 4 µg/mL (≈ 8.65 µM) | > 256 µg/mL | 40 µg/mL (≈ 86.5 µM) | > 256 µg/mL | 128 µg/mL (≈ 277 µM) | > 256 µg/mL | 8 µg/mL (≈ 17.3 µM) | > 256 µg/mL | 8 µg/mL (≈ 17.3 µM) | > 256 µg/mL | 2 µg/mL (≈ 4.32 µM) | 2 µg/mL (≈ 4.32 µM) | 2 µg/mL (≈ 4.32 µM) | > 256 µg/mL | > 256 µg/mL | 2 µg/mL (≈ 4.32 µM) | > 256 µg/mL | 
CC(=O)OCC1=C(C(=O)OC(c2ccccc2)c2ccccc2)N2C(=O)[C@@H](Nc3nc4c(N)cccc4[nH]3)C2SC1 (some centres not stated) | 1 µg/mL (≈ 1.76 µM) | > 200 µg/mL | > 200 µg/mL | 40 µg/mL (≈ 70.2 µM) | 40 µg/mL (≈ 70.2 µM) | > 200 µg/mL | 8 µg/mL (≈ 14 µM) | > 200 µg/mL | 4 µg/mL (≈ 7.02 µM) | > 200 µg/mL | 8 µg/mL (≈ 14 µM) | > 200 µg/mL | 128 µg/mL (≈ 225 µM) | 200 µg/mL (≈ 351 µM) | 40 µg/mL (≈ 70.2 µM) | 4 µg/mL (≈ 7.02 µM) | > 200 µg/mL | 
CC(=O)OCC1=C(C(=O)OC(c2ccccc2)c2ccccc2)N2C(=O)[C@@H](Nc3nc4cc(O)ccc4[nH]3)C2SC1 (some centres not stated) | 0.016 µg/mL (≈ 0.028 µM) | 256 µg/mL (≈ 449 µM) | 64 µg/mL (≈ 112 µM) |  | 0.12 µg/mL (≈ 0.21 µM) | > 256 µg/mL | 0.5 µg/mL (≈ 0.876 µM) | 128 µg/mL (≈ 224 µM) | 0.12 µg/mL (≈ 0.21 µM) | 16 µg/mL (≈ 28 µM) | 0.12 µg/mL (≈ 0.21 µM) | 128 µg/mL (≈ 224 µM) | 1 µg/mL (≈ 1.75 µM) | 0.5 µg/mL (≈ 0.876 µM) | 4 µg/mL (≈ 7.01 µM) | 0.12 µg/mL (≈ 0.21 µM) | 2 µg/mL (≈ 3.5 µM) | 32 µg/mL (≈ 56.1 µM)
CC(=O)OCC1=C(C(=O)OC(c2ccccc2)c2ccccc2)N2C(=O)[C@@H](Nc3nc4cc(C(=O)O)ccc4[nH]3)C2SC1 (some centres not stated) | 0.25 µg/mL (≈ 0.418 µM) | > 256 µg/mL | > 256 µg/mL | 8 µg/mL (≈ 13.4 µM) | 16 µg/mL (≈ 26.7 µM) | > 256 µg/mL | 16 µg/mL (≈ 26.7 µM) | > 256 µg/mL | 8 µg/mL (≈ 13.4 µM) | 256 µg/mL (≈ 428 µM) | 8 µg/mL (≈ 13.4 µM) | > 256 µg/mL | 16 µg/mL (≈ 26.7 µM) | 32 µg/mL (≈ 53.5 µM) | 32 µg/mL (≈ 53.5 µM) | 4 µg/mL (≈ 6.68 µM) | 32 µg/mL (≈ 53.5 µM) | 
CC1=C(C(=O)OC(c2ccccc2)c2ccccc2)N2C(=O)[C@@H](NC3=NC(c4ccccc4)CN3)C2SC1 (some centres not stated) | 0.5 µg/mL (≈ 0.953 µM) |  | 8 µg/mL (≈ 15.2 µM) | 256 µg/mL (≈ 488 µM) | 2 µg/mL (≈ 3.81 µM) | > 256 µg/mL | 2 µg/mL (≈ 3.81 µM) | 2 µg/mL (≈ 3.81 µM) | 1 µg/mL (≈ 1.91 µM) | > 256 µg/mL | 1 µg/mL (≈ 1.91 µM) | 2 µg/mL (≈ 3.81 µM) | 1 µg/mL (≈ 1.91 µM) | > 256 µg/mL | > 256 µg/mL | 1 µg/mL (≈ 1.91 µM) | 4 µg/mL (≈ 7.62 µM) | > 256 µg/mL
CC1=C(C(=O)OC(c2ccccc2)c2ccccc2)N2C(=O)[C@@H](NC3=NCCN3C)C2SC1 (some centres not stated) | 32 µg/mL (≈ 69.2 µM) | > 200 µg/mL | > 200 µg/mL | > 200 µg/mL | 40 µg/mL (≈ 86.5 µM) | > 200 µg/mL | 128 µg/mL (≈ 277 µM) | > 200 µg/mL | 128 µg/mL (≈ 277 µM) | > 200 µg/mL | 128 µg/mL (≈ 277 µM) | 128 µg/mL (≈ 277 µM) | 128 µg/mL (≈ 277 µM) | > 200 µg/mL | > 200 µg/mL | 64 µg/mL (≈ 138 µM) | 40 µg/mL (≈ 86.5 µM) | 

The next lines start with the values.

MIC (Escherichia coli [1]) | MIC (Serratia marcescens) | MIC (Klebsiella aerogenes [2]) | MIC (Streptococcus pyogenes) | MIC (Escherichia coli [3]) | MIC (Pseudomonas aeruginosa) | MIC (Klebsiella aerogenes [4]) | MIC (Enterobacter cloacae [5]) | MIC (Escherichia coli [6]) | MIC (Staphylococcus aureus [7]) | MIC (Escherichia coli [8]) | MIC (Enterobacter cloacae [9]) | MIC (Escherichia coli [10]) | MIC (Proteus mirabilis) | MIC (Staphylococcus aureus [11]) | MIC (Enterobacter cloacae [12]) | MIC (Klebsiella pneumoniae) | MIC (Proteus vulgaris) | Compound
0.25 µg/mL (≈ 0.545 µM) | > 256 µg/mL | 256 µg/mL (≈ 558 µM) | 32 µg/mL (≈ 69.8 µM) | 128 µg/mL (≈ 279 µM) | > 256 µg/mL | 256 µg/mL (≈ 558 µM) | > 256 µg/mL | 64 µg/mL (≈ 140 µM) | > 256 µg/mL | 32 µg/mL (≈ 69.8 µM) | > 256 µg/mL | 64 µg/mL (≈ 140 µM) | 32 µg/mL (≈ 69.8 µM) | 32 µg/mL (≈ 69.8 µM) | 64 µg/mL (≈ 140 µM) |  |  | CC(=O)OCC1=C(C(=O)OC(C)(C)C)N2C(=O)[C@@H](Nc3nc4ccccc4n3C)C2SC1 (some centres not stated)
> 256 µg/mL | > 256 µg/mL | > 256 µg/mL | > 256 µg/mL | > 256 µg/mL | > 256 µg/mL | > 256 µg/mL | > 256 µg/mL | > 256 µg/mL | > 256 µg/mL | > 256 µg/mL | > 256 µg/mL | > 256 µg/mL | > 256 µg/mL | > 256 µg/mL | > 256 µg/mL |  |  | CC1=C(C(=O)OC(C)(C)C)N2C(=O)[C@@H](Nc3nc4ccccc4n3CC(=O)OC(C)(C)C)C2SC1 (some centres not stated)
0.12 µg/mL (≈ 0.239 µM) | > 256 µg/mL | > 256 µg/mL | 4 µg/mL (≈ 7.98 µM) | 1 µg/mL (≈ 1.99 µM) | > 256 µg/mL | 2 µg/mL (≈ 3.99 µM) | > 256 µg/mL | 1 µg/mL (≈ 1.99 µM) | 256 µg/mL (≈ 510 µM) | 1 µg/mL (≈ 1.99 µM) | > 256 µg/mL | 16 µg/mL (≈ 31.9 µM) | 8 µg/mL (≈ 16 µM) | 8 µg/mL (≈ 16 µM) | 2 µg/mL (≈ 3.99 µM) | 32 µg/mL (≈ 63.8 µM) | 128 µg/mL (≈ 255 µM) | CC(=O)Nc1ccc2[nH]c(N[C@@H]3C(=O)N4C(C(=O)OC(C)(C)C)=C(COC(C)=O)CSC34)nc2c1 (some centres not stated)
